Published values gathered from unrelated publications.
Compare with care: the assays were run in different laboratories. pIC50, pKd, pKi: −log10 of the molar value.
ACE: Angiotensin-converting enzyme (ACE, Oryctolagus cuniculus, UniProt P12822)
dxs: dxs (Pseudomonas aeruginosa, UniProt Q9KGU7)
ALOX5: Polyunsaturated fatty acid 5-lipoxygenase (ALOX5, Homo sapiens, UniProt P09917)

SMILES | target | observed | mode | technique | setting | quantity | result
N[C@@H](Cc1c[nH]cn1)C(=O)N[C@@H](CC(=O)O)C(=O)N[C@@H](CS)C(=O)N[C@@H](Cc1ccccc1)C(=O)O | ACE | enzyme activity | inhibitor |  |  | pIC50 | 5.35
N=C(N)NCCC[C@H](NC(=O)[C@H](Cc1ccccc1)NC(=O)[C@@H]1CCCN1C(=O)[C@H](CO)NC(=O)[C@@H]1CCCN1C(=O)[C@@H](N)Cc1ccccc1)C(=O)O | ACE | enzyme activity | inhibitor |  |  | pIC50 | 4.09
CCCCOc1cc(C(=O)NCCN(CC)CC)c2ccccc2n1 | PKD2L1 (Homo sapiens, UniProt Q9P0L9, F549I) | ion current | inhibitor | patch clamp |  | pIC50 | 4.12
CC(=O)P(=O)(O)OCCc1cn([C@H](Cc2ccccc2)C(=O)O)nn1 | dxs | enzyme activity | inhibitor |  |  | pKi | 5.59
CCN1CCN(Cc2ccc(Nc3ncc(F)c(-c4cc(F)c5nc6n(c5c4)[C@H](C)CCC6)n3)nc2)CC1 | Multidrug and toxin extrusion protein 2 (SLC47A2, Homo sapiens, UniProt Q86VL8) | enzyme activity | inhibitor |  |  | pIC50 | 7.18
Cn1c(=O)n(CCCCN2CCC3(CC2)OCc2ccccc23)c2ccccc21 | Sodium-dependent serotonin transporter (Slc6a4, Rattus norvegicus, UniProt P31652) | ligand displacement |  | radioligand | cell membranes | pKi | 5.55
C=CCOc1ccc(C(=O)/C=C/c2ccc(OC)cc2)c(OS(C)(=O)=O)c1I | ALOX5 | enzyme activity | inhibitor |  |  | pIC50 | 4.42
CCCCOP(=O)(O)C(C)=O | dxs | enzyme activity | inhibitor |  |  | pKi | 5.74
COc1ccc(CCCCC(=O)C(F)(F)C(F)(F)F)cc1 | Cytosolic phospholipase A2 (PLA2G4A, Homo sapiens, UniProt P47712) | enzyme activity | inhibitor |  |  | pIC50 | 4.58
C=CCOc1ccc(C(=O)/C=C/c2cccc(F)c2)c(OS(C)(=O)=O)c1I | ALOX5 | enzyme activity | inhibitor |  |  | pIC50 | 4.46
COC(=O)C1=CO[C@@H](O[C@@H]2O[C@H](CO)[C@@H](O)[C@H](O)[C@H]2O)[C@@H]2C(CO)=CC[C@H]12 | Cystathionine beta-synthase (CBS, Homo sapiens, UniProt P35520) | binding |  | MST |  | pKd | 4.42
CC(C)C[C@H](N)C(=O)N[C@@H](Cc1c[nH]c2ccccc12)C(=O)N[C@@H](CC(=O)O)C(=O)N1CCC[C@H]1C(=O)N1CCC[C@H]1C(=O)N[C@@H](CCC(=O)O)C(=O)NCC(=O)N[C@@H](C)C(=O)N1CCC[C@H]1C(=O)O | ACE | enzyme activity | inhibitor |  |  | pIC50 | 3.68
COc1cc2c(cc1OC)CN(CCc1ccc(NC(=O)c3cccc4c(=O)c5cccc(OC)c5[nH]c34)cc1)CC2 | Mu-type opioid receptor (OPRM1, Homo sapiens, UniProt P35372) | cell-free assay |  |  |  | pKi | < 5.00
